We go through 11 molecules from ChEMBL document CHEMBL1156777, “Synthesis and antiprotozoal activity of cationic 1,4-diphenyl-1H-1,2,3-triazoles” (J Med Chem, 2010).

Active and inactive are the calls of the source. The calls are words filed in the database; no cut-off is given here. Bounds are passed on as bounds.

Series [1] concerns Trypanosoma brucei rhodesiense. The experiment in a line: Antitrypanosomal activity against Trypanosoma brucei rhodesiense STIB900 infected in NMRI mouse assessed as mean parasitemia relaps day at 5 mg/kg, ip. The following applies: route intraperitoneal. The class given is functional. In outline:
(§1)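 Female NMRI mice infected ip with 2 × 10⁴ STIB900 bloodstream forms. Groups of four dosed ip daily on days 3–6 postinfection; compounds in DMSO diluted with water to 10% final DMSO. Untreated infected controls. Tail-blood parasitaemia checked on days 7 and 10, twice weekly to day 30, then weekly to day 60. Relapse day recorded for mean relapse day; cure means parasite-free survival to day 60.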

The nature of series [2]: Selectivity index, ratio of IC50 for rat L6 cells to IC50 for Leishmania donovani MHOM/SD/62/1S-CL2D. The class given is toxicity, cell-based. The settings on record: read-out: Ratio IC50. Summed up:
(§2)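 Each index is L6 IC50 divided by parasite IC50. L6 values are from the 70 h resazurin assay. T. b. rhodesiense STIB900 values are from the 70 h resazurin assay. P. falciparum K1 values are from erythrocytic-stage [³H]-hypoxanthine incorporation: 48 h drug exposure, then 24 h with label. L. donovani values are from the 72 h axenic amastigote CellTiter assay.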

Another series relates to Plasmodium falciparum. The experiment in a line: Antiplasmodial activity against chloroquine-resistant Plasmodium falciparum K1 infected in human erythrocytes after 48 hrs assessed as [3H]hypoxanthine incorporation by liquid scintillation counting. The class given is functional, organism-based.
Another series deals with Leishmania donovani. The series is described as follows: Antileishmanial activity against Leishmania donovani MHOM/SD/62/1S-CL2D. It is filed as functional, organism-based. In outline:
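Axenic amastigotes (MHOM/SD/62/1S-CL2_D) adapted from promastigotes and grown in amastigote medium at 37 °C. 6 × 10⁴ parasites per well were exposed to 2-fold serial dilutions for 72 h at 37 °C in humidified 5% CO₂. Growth was read with tetrazolium CellTiter reagent as absorbance at 490 nm. IC50 came from a four-parameter dose–response fit; duplicate determinations were averaged.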

Series [3] in a line: Selectivity index, ratio of IC50 for rat L6 cells to IC50 for Trypanosoma brucei rhodesiense STIB900. The class given is toxicity, cell-based. The settings on record: read-out: Ratio IC50. In outline: as §2
Series [4] has as its system Mus musculus. The series is described as follows: Toxicity in NMRI mouse infected with Trypanosoma brucei rhodesiense STIB900 assessed as survival at 5 mg/kg, ip after administered for 4 consecutive days from day 3 postinfection measured after 7 to 30 days. On the set-up: dose 5 mg/kg, route intraperitoneal. The following applies: in vivo. It is filed as organism-based. Summed up:
as §1

The next series has as its system L6. The series is described as follows: Cytotoxicity against rat L6 cells after 70 hrs by alamar blue assay. The class given is cell-based. The following applies: L6, 70 h. In outline:
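Cells were exposed to serial dilutions for 70 h at 37 °C, 5% CO₂, then given resazurin for 2–3 h. IC50 came from sigmoidal curves; two independent runs in duplicate. Top concentration was 90 μg/mL, converted to μM by molecular weight.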

A short description of series [5]: Selectivity index, ratio of IC50 for rat L6 cells to IC50 for Plasmodium falciparum K1. The class given is toxicity, cell-based. The following applies: read-out: Ratio IC50. Summed up:
as §2

Series [6] concerns Trypanosoma brucei rhodesiense. The series is described as follows: Antitrypanosomal activity against Trypanosoma brucei rhodesiense STIB900 after 70 hrs by alamar blue assay. The following applies: STIB900, 70 h. The class given is functional, organism-based.
In another series the test system is Plasmodium berghei. The experiment in a line: Antiplasmodial activity against Plasmodium berghei infected in mice (Mus musculus) assessed as inhibition of parasitaemia at 30 mg/kg, subcutaneous for 4 days. It is filed as functional, organism-based. On the set-up: dose 30 mg/kg. Summed up:
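P. berghei mouse model. Compound was given subcutaneously at 30 mg/kg daily for four days. The read-out was blood parasite count. For in vivo use, compounds were dissolved in DMSO and diluted with distilled water to 10% DMSO final.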

The subject of series [7] is Trypanosoma brucei rhodesiense. The experiment in a line: Antitrypanosomal activity against Trypanosoma brucei rhodesiense STIB900 infected in NMRI mouse assessed as mean parasitemia relaps day at 20 mg/kg, ip. The settings on record: route intraperitoneal. It is filed as functional. In outline:
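Female NMRI mice were infected ip with 2 × 10⁴ STIB900 bloodstream forms, in groups of four. Compound in 10% DMSO/distilled water was given ip at 5 mg/kg daily on days 3–6 postinfection, with untreated infected controls. Tail-blood parasitaemia was checked on days 7 and 10, then twice weekly to day 30 and weekly to day 60. Relapse day was recorded for mean relapse day.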

Series [8] concerns Mus musculus. The experiment in a line: Toxicity in NMRI mouse infected with Trypanosoma brucei rhodesiense STIB900 assessed as survival at 1 mg/kg, ip after administered for 4 consecutive days from day 3 postinfection measured after 7 to 30 days. It is filed as organism-based. The arrangement: dose 1 mg/kg, route intraperitoneal. The settings on record: in vivo. Summed up:
as §1

Series [9] concerns Trypanosoma brucei rhodesiense. The series is described as follows: Antitrypanosomal activity against Trypanosoma brucei rhodesiense STIB900 infected in NMRI mouse assessed as mean parasitemia relaps day at 10 mg/kg, ip. The class given is functional. The settings on record: route intraperitoneal. Summed up: (§3)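 Single-dose ip regimen at 10 mg/kg in female NMRI mice infected ip with 2 × 10⁴ STIB900 bloodstream forms, four mice per group. Dosing solution was DMSO diluted with water to 10% final DMSO. Tail-blood parasitaemia followed to day 60 postinfection, with relapse day recorded; untreated infected controls.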

Series [10] deals with Mus musculus. The experiment in a line: Toxicity in NMRI mouse infected with Trypanosoma brucei rhodesiense STIB900 assessed as survival at 10 mg/kg, ip after administered 1 day postinfection measured after 7 to 30 days. The settings on record: in vivo. It is filed as organism-based. On the set-up: dose 10 mg/kg, route intraperitoneal. In outline: as §3
Series [11] relates to Trypanosoma brucei rhodesiense. The experiment in a line: Antitrypanosomal activity against Trypanosoma brucei rhodesiense STIB900 infected in NMRI mouse assessed as mean parasitemia relaps day at 1 mg/kg, ip. The class given is functional. The settings on record: route intraperitoneal. In outline:
as §1

Series [12] deals with Trypanosoma brucei rhodesiense. The experiment in a line: Antitrypanosomal activity against Trypanosoma brucei rhodesiense STIB900 infected in NMRI mouse assessed as mean parasitemia relaps day at 0.5 mg/kg, ip. The class given is functional. The settings on record: route intraperitoneal. Summed up: as §1
In series [13] the test system is Mus musculus. The series is described as follows: Toxicity in NMRI mouse infected with Trypanosoma brucei rhodesiense STIB900 assessed as survival at 0.5 mg/kg, ip after administered for 4 consecutive days from day 3 postinfection measured after 7 to 30 days. The class given is organism-based. On the set-up: dose 0.5 mg/kg, route intraperitoneal. The settings on record: in vivo. Summed up: as §1

Series [14] deals with Mus musculus. The series is described as follows: Toxicity in NMRI mouse infected with Trypanosoma brucei rhodesiense STIB900 assessed as survival at 2 mg/kg, ip after administered for 4 consecutive days from day 3 postinfection measured after 7 to 30 days. The class given is organism-based. The arrangement: dose 2 mg/kg, route intraperitoneal. The settings on record: in vivo. Summed up: as §1

The subject of series [15] is Mus musculus. The series is described as follows: Toxicity in NMRI mouse infected with Trypanosoma brucei rhodesiense STIB900 assessed as survival at 8 mg/kg, ip after administered for 4 consecutive days from day 3 postinfection measured after 7 to 30 days. It is filed as organism-based. The arrangement: dose 8 mg/kg, route intraperitoneal. The following applies: in vivo. In outline:
as §1

Consider `COc1cc(C(=N)N)ccc1-n1cc(-c2cccc(C(=N)N)c2)nn1.Cl.Cl`, for which the Activity in series [1] was 13 days; with Mus musculus [4], “Toxic”. For the same molecule, the selectivity ratio was over 6 in series [2], over 17500 in [3] and over 7680 in series [5]. The concentration for half-maximal inhibition (IC50) is 25 nM with Plasmodium falciparum, 33000 nM in the series on Leishmania donovani, over 192000 nM in the series on L6 and 11 nM in series [6].

As to `Cl.Cl.N=C(N)c1cccc(-c2cn(-c3cccc(C(=N)N)c3)nn2)c1`, the Activity in [1] is 10 days; with Mus musculus [4], “Toxic”. The figures for the selectivity ratio in [2], in series [3] and in series [5] were 5, 2640 and 10400, respectively. The IC50 with Plasmodium falciparum turned out to be 21 nM; in the series on Leishmania donovani, 48000 nM; in the series on L6, 219000 nM; in series [6] it was 83 nM.

Consider `Cl.Cl.Oc1cc(C2=NCCN2)ccc1-c1cn(-c2ccc(C3=NCCN3)cc2)nn1`, for which the Activity in series [1] is 10 days; in the series with Mus musculus [4], “Toxic”. Also, the values for the selectivity ratio in series [2], in series [3] and in series [5] were over 8, over 5000 and over 317000, respectively. In addition, the IC50 in the series on Plasmodium falciparum was 0.6 nM; in the series on Leishmania donovani, 24000 nM; with L6, over 190000 nM; in series [6], 38 nM. Moreover, in the series on Plasmodium berghei, the result was inactive.

For the molecule `N=C(N)c1ccc(OCCCCCOc2ccc(C(=N)N)cc2)cc1` [PENTAMIDINE], the values for the Activity in [1] and in series [7] were 20 days and 26 days, respectively.

For the molecule `Cl.Cl.N=C(N)c1ccc(-n2cc(-c3ccc(C(=N)N)cc3O)nn2)cc1`, the selectivity ratio was found to be 11 in series [2], 3080 in series [3] and 24600 in series [5]. The IC50 in the series with Plasmodium falciparum was 2 nM; in the series on Leishmania donovani, 4300 nM; in the series on L6, 49300 nM; in series [6] it was 16 nM. Further, in the series on Mus musculus [4], the Activity entry is reported as “Non-toxic”.

Turning to `COc1cc(C(=N)N)ccc1-c1cn(-c2cccc(C(=N)N)c2)nn1.Cl.Cl`, the Activity result in the series on Mus musculus [8] was “Toxic”; in series [9], 23.5 days; in the series with Mus musculus [4], “Non-toxic”; in the series on Mus musculus [10], “Toxic”; in series [11], 9.5 days. The selectivity ratio in [2] stood at 15; in [3], 32800; in series [5], 23400. Besides, the IC50 is 7 nM with Plasmodium falciparum, 11000 nM in the series with Leishmania donovani, 164000 nM in the series with L6 and 5 nM in series [6].

`Cl.Cl.Oc1ccc(C2=NCCN2)cc1-c1cn(-c2ccc(C3=NCCN3)cc2)nn1`: the Activity is 10.75 days in [1] and “Toxic” in the series with Mus musculus [4]. Further, the selectivity ratio in series [2] was over 4; in [3] it was over 4420; in series [5], over 21100. Further, the IC50 in the series with Plasmodium falciparum was 9 nM; in the series on Leishmania donovani, 43000 nM; in the series on L6, over 190000 nM; in series [6] it was 43 nM.

For the molecule `Cl.Cl.N=C(N)c1cccc(-n2cc(-c3cc(C(=N)N)ccc3O)nn2)c1`, the figures for the Activity (in [1]; in the series on Mus musculus [4]) were 14.75 days and “Toxic”, respectively. For the same molecule, the selectivity ratio was over 7 in [2], over 782 in [3] and over 3780 in series [5]. For the same molecule, the IC50 was 36 nM in the series with Plasmodium falciparum, 20000 nM with Leishmania donovani, over 136000 nM in the series with L6 and 174 nM in [6].

On to `COc1ccc(C2=NCCN2)cc1-c1cn(-c2cccc(C3=NCCN3)c2)nn1.Cl.Cl`, for which the Activity entry is “Toxic” in the series on Mus musculus [8], 14 days in series [9], “Non-toxic” in the series with Mus musculus [4] and 12 days in [11]. Besides, the selectivity ratio in series [2] is over 36; in series [3], over 29300; in series [5], over 12600. Further, the IC50 is 14 nM in the series with Plasmodium falciparum, 4900 nM with Leishmania donovani, over 176000 nM in the series with L6 and 6 nM in series [6].

Take `Cl.Cl.N=C(N)c1ccc(-c2cn(-c3ccc(C(=N)N)cc3)nn2)cc1`: the Activity result in the series on Mus musculus [8] is “Non-toxic”; in [9], 27 days; in series [12], 25.5 days; in the series with Mus musculus [4], “Non-toxic”; with Mus musculus [13], “Toxic”. The results for the selectivity ratio in [2], in series [3] and in [5] were under 1, 2020 and 4050, respectively. The IC50 was 2 nM with Plasmodium falciparum, 9100 nM with Leishmania donovani, 8100 nM with L6 and 4 nM in series [6].

Regarding `Nc1nc(N)nc(Nc2ccc([As]3SCC(CO)S3)cc2)n1` (centres undefined) [MELARSOPROL], the values for the Activity entry (in the series on Mus musculus [14]; with Mus musculus [15]; in [11]) were “Non-toxic”, “Non-toxic” and 20 days, respectively.
